For orientation: inhibition means the relative decrease from the control value, in per cent. In general, IC50 refers to the concentration at which inhibition is half-maximal.

Active and inactive are the calls of the source. The rule behind the calls is not given here.

Experiment [1] deals with HEK293T. The experiment can be described thus: Metal chelating activity assessed as inhibition of human DMT1 expressed in HEK293T cells by measuring inhibition of radiolabeled 55Fe2+ uptake at 10 uM preincubated with compound for 5 mins followed by incubation with Fe2+ and radiolabeled 55Fe2+ for 15 mins at extracellular pH of 5.5 by scintillation counting analysis. In kind it is cell-based. The note with it: time 20.0 min. The gist of the method: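 HEK293T cells were seeded 30,000/well and transiently transfected with DsRED-hDMT1 by Lipofectamine 24 h later; assays ran the next day. After a wash in uptake solution, cells got a 5 min compound preincubation, then 15 min RT uptake in pH 5.5 uptake solution with 100 μM ascorbate, Fe²⁺ and ⁵⁵Fe²⁺ (0.5 μCi/mL). An ice-cold pH 7.5 wash followed, then scintillation counting, with cpm converted to influx rates.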

In experiment [2] the target is T1, Natural resistance-associated macrophage protein 2 (Homo sapiens, UniProt P49281).
T1 sequence (P49281 whole entry): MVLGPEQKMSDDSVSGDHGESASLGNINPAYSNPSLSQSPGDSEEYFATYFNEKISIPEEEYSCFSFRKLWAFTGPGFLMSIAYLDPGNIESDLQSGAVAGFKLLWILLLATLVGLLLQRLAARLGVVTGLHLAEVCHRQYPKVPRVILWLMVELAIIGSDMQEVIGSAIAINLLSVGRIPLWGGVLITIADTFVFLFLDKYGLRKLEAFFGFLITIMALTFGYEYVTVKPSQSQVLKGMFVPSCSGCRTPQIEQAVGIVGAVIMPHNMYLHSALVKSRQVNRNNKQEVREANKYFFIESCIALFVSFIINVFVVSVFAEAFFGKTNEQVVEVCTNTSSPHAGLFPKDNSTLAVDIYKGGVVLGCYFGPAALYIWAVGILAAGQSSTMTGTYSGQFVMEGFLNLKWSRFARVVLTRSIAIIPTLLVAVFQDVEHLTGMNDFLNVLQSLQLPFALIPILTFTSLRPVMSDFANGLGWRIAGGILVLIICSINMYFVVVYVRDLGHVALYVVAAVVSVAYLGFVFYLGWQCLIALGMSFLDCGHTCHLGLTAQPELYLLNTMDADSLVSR
The experiment can be described thus: Inhibition of human DMT1 expressed in HEK293 cells assessed as inhibition of radiolabeled 55Fe2+ uptake incubated for 1 hr by microplate scintillation counting analysis. In kind it is cell-based. Particulars: in the assay text read “incubated for 15 mins” for “incubated for 1 hr”. In outline:
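HEK293 cells stably expressing DsRED-hDMT1 were cultured in DMEM with 10% FBS, 10 mM HEPES and 1 mM Na-pyruvate, and seeded 50,000/well 24 h ahead. Cells got a 5 min compound preincubation, then 15 min RT uptake at pH 5.5 with 100 μM ascorbate, Fe²⁺ and ⁵⁵Fe²⁺ (0.5 μCi/mL). After an ice-cold pH 7.5 wash, cells sat 1 h in scintillant. Counts were converted to influx rates and fitted with a 4-parameter sigmoid for IC50.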

The nature of experiment [3]: Metal chelating activity assessed as compound-Fe2+ complex formation at 20 uM preincubated with Fe2+ for 5 mins followed by calcein challenge in aqueous buffer of pH 5.5 and measured after 5 mins by calcein quenching assay. Particulars: time 10.0 min.
Experiment [4] has as its system HEK293T. The experiment can be described thus: Metal chelating activity assessed as inhibition of human ZIP8 expressed in HEK293T cells by measuring inhibition of radiolabeled 55Fe2+ uptake at 10 uM preincubated with compound for 5 mins followed by incubation with Fe2+ and radiolabeled 55Fe2+ for 15 mins at extracellular pH of 7.4 by scintillation counting analysis. Type of experiment: cell-based. The note with it: time 20.0 min. The gist of the method:
(§1)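 HEK293T cells were seeded 30,000/well and transiently transfected with DsRED-hZIP8 by Lipofectamine 24 h later; assays ran the next day. Cells got a 5 min compound preincubation, then 15 min RT uptake with 100 μM ascorbate, Fe²⁺ and ⁵⁵Fe²⁺ (0.5 μCi/mL). An ice-cold wash followed, then scintillation counting, with counts converted to influx rates.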

Experiment [5] can be described thus: Metal chelating activity assessed as compound-Fe2+ complex formation by measuring precipitation at 10 uM incubated with radilolabeled-55Fe2+ for 15 mins in aqueous buffer of pH 7.4 by scintillation counting analysis. In outline:
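Uptake solution (pH 7.4) with 1 μM Fe2+, 100 μM ascorbic acid, 0.5 μCi/mL 55Fe2+ and 10 μM compound, incubated 15 min at RT in polypropylene tubes. Aliquots taken in quadruplicate for scintillation counting of remaining 55Fe2+.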

Experiment [6] can be described thus: Metal chelating activity assessed as compound-Cd2+ complex formation by UV-Vis titration based analysis.
The nature of experiment [7]: Metal chelating activity assessed as compound-Cd2+ complex formation by measuring precipitation at 0.4 mM in aqueous buffer of pH 5.5 by isothermal titration calorimetry. In outline:
(§2)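 Cadmium chloride titrated into 0.4 mM compound (from 10 mM DMSO stock) at 25 °C, stirring 750 rpm. Buffer was 20 mM HEPES/150 mM NaCl pH 7.5 or 20 mM MES/150 mM NaCl pH 5.5. First injection 0.4 μL, then 2 μL every 150 s. Buffer/DMSO control titrations run. Fit to a one-set-of-sites model, with fitting errors on KD.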
A general note: ITC needs no label: the signal is the heat of the interaction.

Experiment [8] is described as follows: Metal chelating activity assessed as compound-Fe2+ complex formation by UV-Vis titration based analysis.
The nature of experiment [9]: Metal chelating activity assessed as compound-Cd2+ complex formation at ratio of 2:1 at 0.4 mM in aqueous buffer of pH 7.4 by isothermal titration calorimetry. In outline: as §2
The nature of experiment [10]: Metal chelating activity assessed as inhibition of human ZIP8 expressed in HEK293T cells by measuring inhibition of radiolabeled 55Fe2+ uptake preincubated with compound for 5 mins followed by incubation with Fe2+ and radiolabeled 55Fe2+ for 15 mins at extracellular pH of 7.4 by scintillation counting analysis. Particulars: HEK-293T. Type of experiment: cell-based. The gist of the method:
as §1

For experiment [11], the target named is T1, Natural resistance-associated macrophage protein 2. The experiment can be described thus: Inhibition of human DMT1 expressed in Xenopus oocytes assessed as inhibition of channel currents at -50 mV holding potential by two-electrode voltage clamp assay. In kind it is cell-based. Particulars: oocyte. The gist of the method: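 Xenopus oocytes were injected with 20 ng hDMT1 cRNA and used 3–5 days later. Holding current at Vh −50 mV was recorded, low-pass filtered at 500 Hz and digitized at 5 kHz.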
On the technique in general: Two-electrode voltage clamp is typically applied to oocytes expressing channels or transporters.

The target of experiment [12] is T2, Natural resistance-associated macrophage protein 2 (Homo sapiens) (UniProt P49281).
T2 sequence (whole entry): T1 sequence (P49281 whole entry)
The experiment can be described thus: Inhibition of human DMT1 expressed in Xenopus laevis oocytes assessed as reduction in radiolabeled 55Fe2+ uptake at 10 uM preincubated for 5 mins followed by incubation with Fe2+ and radiolabeled 55Fe2+ and measured after 10 mins by scintillation counting method relative to control. Type of experiment: cell-based. The note with it: Oocyte, time 15.0 min. In outline: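 Xenopus oocytes injected with 20 ng hDMT1 cRNA, tested 3-5 days later, 10-15 oocytes per condition. 5 min RT in pH 5.5 transport medium with 10 μM compound, then 10 min with compound, 100 μM ascorbate, 1 μM Fe2+ and 0.5 μCi/mL 55Fe2+. Ice-cold rinse with 250 μM Fe2+, SDS solubilization, scintillation counting. Compound-free and non-injected oocytes run in parallel.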

Experiment [13] has as its target T2, Natural resistance-associated macrophage protein 2 (Homo sapiens). The experiment can be described thus: Inhibition of human DMT1 expressed in HEK293T cells by measuring inhibition of radiolabeled 55Fe2+ uptake at 10 uM preincubated with compound for 5 mins followed by incubation with Fe2+ and radiolabeled 55Fe2+ for 15 mins at extracellular pH of 5.5 by scintillation counting analysis. In kind it is cell-based. The note with it: time 20.0 min. The gist of the method: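 HEK293T cells seeded at 30,000/well 48 h ahead and transiently transfected 24 h later with DsRED-hDMT1. After wash in uptake buffer, 5 min preincubation with compound, then 15 min at RT in pH 5.5 uptake solution with 100 μM ascorbic acid, Fe2+ and 55Fe2+ (0.5 μCi/mL). Ice-cold pH 7.5 wash, scintillation counting, cpm converted to influx rate.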

Experiment [14] can be described thus: Metal chelating activity assessed as compound-Fe2+ complex formation by measuring precipitation at 10 uM incubated with radilolabeled-55Fe2+ for 15 mins in aqueous buffer of pH 7.4 by scintillation counting analysis.

For the compound `Cc1cc(=O)[nH]c(-n2[nH]c(C)c(C(=O)Nc3cccc(C(F)(F)F)c3)c2=O)n1`, the inhibition in the experiment with HEK293T [1] is less than 20%.

Turning to `Cc1cc(=O)[nH]c(-n2nc(C)c(Cc3ccccc3)c2C)n1`, in the experiment on HEK293T [1], the inhibition was less than 20%.

For the compound `Cc1cc(C)nc(-n2nc(C)cc2C)n1`, in the experiment with HEK293T [1], the inhibition is less than 20%.

`N=C(N)SCc1cccc(CSC(=N)N)c1`: the IC50 in experiment [2] was 7 µM.

On to `Cc1cc(=O)[nH]c(-n2nc(C(C)(C)C)cc2C)n1`, for which the inhibition in the experiment with HEK293T [1] was less than 20%.

Consider `Cc1cc(=O)[nH]c(-n2nc(C)c(-c3ccccc3)c2C)n1`, for which, in the experiment with HEK293T [1], the inhibition was less than 20%.

As for `Cc1cc(O)nc(-n2nc(C)cc2C)n1`, the outcome in [3] and in experiment [5] was inactive. Further, the result in the experiment with HEK293T [4] and with HEK293T [1] was Active.

For the compound `CCc1cc(=O)[nH]c(-n2[nH]c(C)cc2=O)n1`, in the experiment with HEK293T [1], the inhibition was less than 20%.

With `Cc1cc(=O)[nH]c(-n2[nH]c(C)c(Cc3ccccc3)c2=O)n1`, the inhibition in the experiment with HEK293T [1] is less than 20%.

`Cc1cc(=O)[nH]c(-n2nc3c(c2C)CNCC3)n1`: the inhibition in the experiment on HEK293T [1] is less than 20%.

Consider `CCc1cc(=O)n(-c2nc(C)cc(=O)[nH]2)[nH]1`, for which the inhibition in the experiment with HEK293T [1] was less than 20%.

As to `Cc1cc(=O)[nH]c(-n2nc3c(c2C)CCC3)n1`, the inhibition in the experiment on HEK293T [1] is less than 20%.

`Cc1cc(=O)[nH]c(-n2nc3c(c2C)CCCC3)n1`: the result in experiment [6] and in [8] was inactive. In addition, the result (in experiment [3]; in experiment [7]; in the experiment with HEK293T [4]; in experiment [9]; in experiment [5]; with HEK293T [1]) was Active. Besides, the concentration for half-maximal inhibition (IC50) in [10] was 1.4 µM; in [11], “Not Active”.

As to `N=C(N)SCc1cccc2c1oc1c(CSC(=N)N)cccc12`, the outcome (in the experiment on HEK293T [4]; in experiment [5]) was inactive. Besides, in [12], the inhibition was determined as 100%. Further, the inhibition entry in experiment [13] was “Active”.

With `Cc1cc(=O)[nH]c(-n2nc3c(c2C)COCC3)n1`, the inhibition with HEK293T [1] is less than 20%.

As to `Cc1cc(=O)[nH]c(-n2nc(-c3ccccc3)cc2C)n1`, the inhibition with HEK293T [1] is less than 20%.

As to `Cc1nn(-c2ccccn2)c(O)c1C(=O)Nc1cccc(C(F)(F)F)c1`, the outcome (in [3]; in the experiment with HEK293T [4]; in [14]; in experiment [5]; in the experiment with HEK293T [1]) was Active.

Take `CCOC(=O)c1cnc(-n2[nH]c(C)cc2=O)[nH]c1=O`: the inhibition in the experiment with HEK293T [1] is less than 20%.

The record behind these values is ChEMBL document CHEMBL4699420, “Pyrazolyl-pyrimidones inhibit the function of human solute carrier protein SLC11A2 (hDMT1) by metal chelation” (RSC Med Chem, 2020).
